KCNK9 inh – inhibitors of human KCNK9 two-pore domain potassium channel | AID 488922 | Q9NPC2 | B-score at 10 µM | hit rate 1.2% among 310,000 | HEK293 KCNK9, FluxOR thallium flux fluorescence; active compounds read low;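 active means ratio B-score over 3 SD below the library mean, with starting fluorescence within 5 SD of its mean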;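 further: negative B-score means less thallium flux so channel inhibition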
KCNK3 inh – human KCNK3 channel inhibition, primary screen; AID 602410; B-score at 10 µM; hit rate 0.84% among 340,000; CHO-KCNK3 thallium flux, FluxOR fluorescence; active compounds read low;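 active means B-score under library mean minus 4 SD, starting fluorescence ratio at most library mean plus 5 SD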;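 further: more negative B-score means stronger inhibition of thallium flux through KCNK3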
Target sequence (O14649 whole entry, looked up): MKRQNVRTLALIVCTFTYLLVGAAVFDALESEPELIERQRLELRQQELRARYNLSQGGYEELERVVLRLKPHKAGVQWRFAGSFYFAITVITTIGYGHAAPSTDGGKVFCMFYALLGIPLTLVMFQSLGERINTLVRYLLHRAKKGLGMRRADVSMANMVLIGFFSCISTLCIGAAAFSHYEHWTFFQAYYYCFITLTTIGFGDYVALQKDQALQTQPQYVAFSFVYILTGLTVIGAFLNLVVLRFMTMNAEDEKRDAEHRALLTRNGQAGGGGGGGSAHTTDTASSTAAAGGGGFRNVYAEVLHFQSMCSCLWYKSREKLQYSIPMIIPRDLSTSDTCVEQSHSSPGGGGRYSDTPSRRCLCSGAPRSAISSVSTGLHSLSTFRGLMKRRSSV
Kir21 block – inhibitors of mouse Kir2.1 inward-rectifier potassium channel | hit rate 0.85% among 310,000 | P35561 | AID 1672 | B-score at 10 µM | HEK293-Kir2.1, FluxOR thallium flux fluorescence; active compounds read low;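 active means fluorescence ratio B-score at or below minus 3 SD of library scores, with starting-brightness B-score within 2 SD, cut at about -4.2 in these data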;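 further: channel flux triggered by added potassium and thallium sulfate stimulus; B-score of peak minus minimum fluorescence over baseline after thallium stimulus; more negative B-score means stronger Kir2.1 block with less thallium influx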
KCNQ1 act – potentiators or activators of human KCNQ1 potassium channel | B-score at 10 µM | P51787 | CHO-K1 KCNQ1, thallium flux FluxOR fluorescence; active compounds read high | hit rate 0.35% among 310,000;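 active means fluorescence ratio B-score, a plate-corrected score, at least three library SD, with initial intensity B-score within 5 SD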
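Assay system: stable KCNQ1 CHO-K1 line; medium: assay buffer, equal DMSO in all wells; timing: 90 min dye loading and 20 min compound exposure, both at room temperature; technique: kinetic FluxOR thallium fluorescence, 10-s 1-Hz baseline, 110-s post-stimulus read; read-out basis: B score of baseline-normalized fluorescence ratio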
hERG rescue – shields human hERG channel from block by proarrhythmic agents; CHO-hERG, FluxOR thallium flux, dofetilide IC70 present; activation (rescue from dofetilide block), less the hit threshold, % at 10 µM; hit rate 0.51% among 310,000;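 active means activation above the mean of controls blocked by dofetilide plus 5 SD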;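 further: thallium influx through hERG after potassium depolarization seen as dye fluorescence rise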
KCNQ1 inh – inhibitors of human KCNQ1 potassium channel; CHO-K1 KCNQ1, FluxOR thallium flux fluorescence; active compounds read high; B-score at 10 µM; hit rate 1.3% among 310,000; AID 2642;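 active means compounds whose thallium flux B-score, printed positive for inhibition, exceeds three library SD while starting fluorescence stays within three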;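 further: channel opened by potassium depolarization with thallium stimulus after 20 min compound exposure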
* hit, by the source's call; i = inactive; · = no result given. This is a sample that favours compounds with a hit; in the whole collection about 3.7% have one here.

SMILES	KCNK9 inh	KCNK3 inh	Kir21 block	KCNQ1 act	hERG rescue	KCNQ1 inh
Fc1ccc(-n2cc(-c3ccccc3)c3c(=S)nc[nH]c32)cc1	i	i	0.62	10*	1.1	i
O=C1c2cccc3c([N+](=O)[O-])ccc(c23)C(=O)N1O	i	i	-3.41	i	-23.0	8*
O=C(NCCc1ccc(Cl)cc1)C1COc2ccccc2O1 (stereo unspecified)	i	i	-4.74*	i	-3.1	i
Cc1ccc(C)c(N2CCN(C(=O)CCS(=O)(=O)c3ccc4c(c3)CCN4C(=O)C3CC3)CC2)c1	i	i	-0.57	i	-7.4	i
CN1C(=O)NC(c2ccccc2[N+](=O)[O-])C2=C1CC(C)(C)CC2=O (stereo unspecified)	i	i	0.93	i	-6.5	i
O=C(NC1CCCCC1)C(c1ccncc1)N(C(=O)c1csnn1)c1ccc(F)cc1 (stereo unspecified)	i	i	-0.04	i	-9.1	i
O=C(CSc1ccccc1)NCC(c1ccco1)N1CCCCC1 (stereo unspecified)	·	i	·	·	·	·
CC1CN(c2nc3ccccc3nc2C(C#N)C(=O)NCc2ccc3c(c2)OCO3)CC(C)O1 (stereo unspecified)	i	i	-0.06	23*	-18.7	i
COc1cc(F)ccc1S(=O)(=O)n1c(C)nc2ccccc21	i	i	-6.5*	i	-6.0	i
O=C(CSCC(=O)N1CCCCC1)Nc1nc(-c2ccccc2)c(-c2ccccc2)s1	·	-10.9*	·	·	·	·
CCOCCCNCc1ccc(OCc2ccccc2Cl)cc1	i	i	-4.33*	i	-6.3	i
N#CCCN1C(=O)C2(OCCO2)c2ccccc21	i	i	-1.57	i	-1.6	i
CC(C)Oc1ccc(C(CC(=O)NCc2ccco2)c2ccccc2)cc1 (stereo unspecified)	-7.18*	i	0.09	i	-10.8	i
CCOc1ccc(N(CC(=O)N2CCN(c3ccccc3OC)CC2)S(=O)(=O)c2ccc(C)cc2)cc1	i	i	1.2	i	-11.5	9*
CCOc1ccc(NC(=O)C2CCN(S(=O)(=O)c3ccc4c(c3)NC(=O)C(C)S4)CC2)cc1 (stereo unspecified)	i	i	-2.86	i	-7.5	i
Cn1c(-c2ccccc2)cnc1NCc1ccc(-c2ccccc2)cc1	i	i	1.83	i	-12.8	i
Cc1ccc2oc(C(=O)N(Cc3ccccc3)C3CCS(=O)(=O)C3)c(C)c2c1 (stereo unspecified)	i	i	5.92e-16	i	0.0	i
CC(c1ccon1)N(C)C(=O)CCc1nnc(C2(c3ccc(Cl)cc3)CCC2)o1 (stereo unspecified)	i	i	-4.86*	i	-16.1	i
O=C1c2cccc3c(N4CCCCC4)ccc(c23)C(=O)N1c1ccccn1	-7.59*	i	-0.67	i	-19.6	8*
COc1cccc(OCCOc2ccc(/C=C3\C(=N)N4N=C(S(C)(=O)=O)SC4=NC3=O)cc2OC)c1	i	i	1.21	i	-11.9	i
Cc1ccc(Nc2cc(C)nc3ccc(C)cc23)cc1	i	i	-6.74*	i	-13.5	i
Cc1[nH]n(-c2nc(-c3ccc(Cl)cc3)cs2)c(=O)c1N=Nc1ccc(O)cc1	i	i	0.08	i	-7.9	8*
CC1Cc2ccccc2N1C(=O)c1cc2cccnc2n(C)c1=O (stereo unspecified)	i	i	0.74	i	-9.4	i
O=[N+]([O-])c1ccc(CNc2cccc(Cl)c2)s1	i	i	-0.32	i	-7.0	6*
Cc1sc2ncnc(N3CCC(C(=O)Nc4cc(C(F)(F)F)ccc4OCC(F)(F)F)CC3)c2c1C	·	i	·	·	·	·
CC(C)CNC(=O)/C=C/C=C/c1ccc2c(c1)OCO2	·	i	·	·	·	·
O=C(Oc1ccc(=O)n(-c2ccccc2)n1)c1ccccc1	i	i	-7.39*	i	-6.8	i
CN(C)c1ccc(C(c2ccc(N(C)C)cc2)C(O)c2ccccc2)cc1 (stereo unspecified)	·	i	·	·	·	·

Bioassay records deposited in PubChem BioAssay by Johns Hopkins Ion Channel Center.
